# Source: PubChem (several laboratories)
# Sampled rows, rich in hits. Any-hit rate of the full collection: about 9%.
# D1 allo mod = D1 CRE-luciferase signal change, two-sided – cell-based, HEK293 D1, dopamine EC30, D1 allosteric modulator project, primary screen. B-score at 10 µM. 58,000 tested, 5.9% active. AID 641, 2007. dopamine EC30 potentiation; actives deviate in either direction. D(1A) dopamine receptor (Homo sapiens), P21728;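 active means luminescence count or its row- and column-corrected plate score outside the 99.7% band of the plate's sample wells, on either side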
# mHtt clearance = clearance of mutant huntingtin inclusions, primary screen, imaging, HeLa Exon1htt(103Q)mCFP, confocal imaging; aggregate imaging; zero = plate's median compound well; inhibition, % at 1.5 µM; 47,000 tested, 0.42% active;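 active means inhibition of aggregate fluorescence above about 70%, also judged a hit by eye on the cell image, limit read from the data, passing the limit was not always enough; inconclusive means no rule stated for this call; inactive means not judged a hit on image review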;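 further: cells exposed to compound for three days before fixation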
# M1 agonist = M1 muscarinic receptor agonists, primary screen, CHO-M1 cells, Fluo-4 calcium, agonist mode; Fluo-4 calcium fluorescence; active compounds read high; B-score at 10 µM; AID 626, 2007; 64,000 tested, 3% active;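 active means fluorescence rise, raw or as B-score row- and column-corrected plate score, outside the 99.7% band of its plate's samples, either direction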
# M1 antagonist = antagonists of rat M1 muscarinic receptor | Muscarinic acetylcholine receptor M1 (Rattus norvegicus), P08482 | 64,000 tested, 3.4% active | CHO-M1 cells, Fluo-4 calcium, ACh EC80 antagonist mode; active compounds read low | B-score at 10 µM;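 active means calcium fluorescence response, raw or row-and-column corrected B-score, differing from the plate sample mean either way at a set confidence level, mostly lower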
# Target sequence (P08482 whole entry, looked up): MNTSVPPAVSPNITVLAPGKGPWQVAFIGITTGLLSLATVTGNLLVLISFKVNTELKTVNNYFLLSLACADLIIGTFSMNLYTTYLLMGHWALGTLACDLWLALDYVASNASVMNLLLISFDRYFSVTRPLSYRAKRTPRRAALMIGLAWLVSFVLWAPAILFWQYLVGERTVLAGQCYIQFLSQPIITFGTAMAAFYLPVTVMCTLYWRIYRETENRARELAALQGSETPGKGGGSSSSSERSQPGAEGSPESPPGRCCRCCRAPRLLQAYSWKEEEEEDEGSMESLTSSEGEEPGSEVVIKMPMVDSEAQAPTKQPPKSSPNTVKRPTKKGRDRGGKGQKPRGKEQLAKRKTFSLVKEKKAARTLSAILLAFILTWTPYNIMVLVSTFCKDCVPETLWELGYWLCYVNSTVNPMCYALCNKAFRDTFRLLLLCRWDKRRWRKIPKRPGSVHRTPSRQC
# AP ELISA ortho = alternative complement pathway inhibitors, primary screen, biochemical, ELISA, human serum, orthogonally pooled compounds | 62,000 tested, 0.08% active | inhibition, % at 5 µM | LPS-coated ELISA, C3 deposition; tested in compound mixtures | AID 1235, 2008;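 active means inhibition above 30% in each of the two pooled mixtures holding the compound, so the lower value exceeds 30%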;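 further: 0% = serum in Mg-EGTA without compound and 100% = EDTA serum blank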
#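 Assay system: human serum alternative complement pathway, C3 deposition on LPS-coated wells; Dosing: 5 µM per compound in ten-compound mixtures; Detection: Anti-C3 ELISA, OD 450 nm; Buffer or medium: Mg2+-EGTA GVB++ buffer containing human serum at 1:15 dilution; Timing: 1 h at 37 °C; Replication: two different pools per compound.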
# M1 agonist conf = rat M1 muscarinic receptor agonists, confirmation, CHO-M1 cells, Fluo-4 calcium, duplicate retest; 1,700 tested, 19% active; Fluo-4 calcium fluorescence, agonist mode; actives lie on both sides; shares compounds with M1 agonist; fluorescence change (max-min) at 10 µM;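 active means fluorescence change differs from the solvent-only DMSO control mean at a set confidence level in both duplicate runs; inconclusive means differs from solvent-only control mean in just one of two runs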;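 further: an EC20 dose of acetylcholine follows compound addition during the same imaging run; raw fluorescence intensity difference in instrument units with no normalization to controls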
# M4 ag counter = agonist activity at rat M4 receptor, confirmation, counter-screen for M1 allosteric modulator project, cell-based, agonist mode | shares compounds with M1 agonist | CHO M4/Gqi5 cells, Fluo-4 calcium fluorescence; actives lie on both sides | fluorescence change (max-min) at 10 µM | 1,700 tested, 9% active | AID 1741, 2009;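 active means fluorescence change differing from the plate's solvent-only control wells at 99.7% confidence in both duplicates, whether higher or lower; inconclusive means differs from solvent controls in only one of two duplicates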
# An asterisk follows results filed as active; ? = inconclusive; . = no result shown.
SMILES,D1 allo mod,mHtt clearance,M1 agonist,M1 antagonist,AP ELISA ortho,M1 agonist conf,M4 ag counter
Cn1nc(-c2ccc(Cl)cc2)c2cc(C(=O)NCCCN3CCCC3)sc21,-1.4,-37,-0.6,-1.7,23,.,.
O=C(NCCC1=CCCCC1)C1CCCN(c2nc3ccccc3o2)C1 (centres undefined),-0.86,.,6.8*,-0.27,-3,?,?
CC(C)CCCC(C)NS(=O)(=O)Cc1ccccc1 (centres undefined),.,7,.,.,.,.,.
CC(=O)N1CCc2c(sc(NC(=O)C3CC3)c2-c2nc3ccccc3s2)C1,-0.88,.,6.1*,-1.4,9,11,?
COc1cccc(NC(=O)CCN2CCC(C(N)=O)CC2)c1,0.066,36,.,.,4,.,.
COc1cccc(OC)c1C(=O)n1nc(C)cc1C,0.02,-87,0.69,-0.64,8,.,.
Cc1cc(OCc2nnc(SCC(=O)OC3CCCCC3)o2)ccc1Cl,0.19,.,4.6*,0.13,-4,?,?
NC1=CC(=O)c2cccc3cccc1c23,-0.029,.,53*,-0.76,6,371*,440*
O=C(OCC(=O)N1CCN(C(=O)c2ccco2)CC1)c1cn(-c2ccccc2)nc1-c1ccccc1,0.063,.,4.5*,-0.4,15,?,-51
Cc1nnc(Sc2nc3c(c(=O)[nH]c(=O)n3C)n2Cc2ccccc2Cl)s1,1.4,.,-0.038,0.67,17,.,.
O=C(Nc1cc(C(F)(F)F)ccc1-n1cncn1)c1ccc(-c2ccccc2)cc1,.,-23,.,.,.,.,.
O=S(=O)(NCc1ccncc1)c1ccc(Br)s1,-1,.,3.7*,-1.8,13,6.2,-23
CCN(CC)c1nc2ccccc2nc1C(C#N)C(=O)NCCc1ccccc1 (centres undefined),0.019,.,219*,-1,-10,2068*,1724*
O=C(CCN1CCc2ccccc21)c1ccc2c(c1)OCCO2,.,.,-0.94,0.15,15,.,.
CCN(CC)CCCN1C(=O)c2oc3ccccc3c(=O)c2C1c1cccnc1 (centres undefined),-0.05,.,0.087,0.46,-12,.,.
O=C(CSc1nnc2n(C3CCCC3)c(=O)c3ccccc3n12)N1CCCCCC1,0.83,-24,1.4,-0.5,-2,.,.
O=C1CCN2C=Nc3cccc4ccc1c2c34,.,12,493*,-11*,11,3266*,2765*
O=C(O)c1ccccc1-c1ccc(/C=c2\sc3nc4cc(Br)cnc4n3c2=O)o1,-0.13,.,53*,-0.47,7,136*,?
COc1nnc(-c2ccc(N3CCCCC3)c(NC(C)=O)c2)c2ccccc12,.,54,.,.,.,.,.
COc1ccc2cc(C(=O)NCc3ccco3)c(=Nc3ccc(C(=O)O)cc3)oc2c1,1.8,.,2.7*,-0.02,-3,?,-68
COc1ccc(NC(=O)c2[nH]c(C)c(C(C)=O)c2C)cc1Cl,.,15,5.5*,-3.1*,20,-2.4,-16
Cc1nn2c(c1-c1ccc(Cl)cc1)N=C(c1ccco1)CC2c1ccccc1 (centres undefined),.,30,.,.,.,.,.
Cc1cc2cc(CCNC(=O)c3ccc(Br)o3)c(=O)[nH]c2cc1C,0.41,.,3.7*,-1.1,13,-15,-26
Cc1cc(Cl)ccc1OCC(=O)N1CCCCC1,1.4,.,2.2*,0.85,23,?,-29
CC(=O)NCCN=C(C)c1sc2ccccc2c1O,-0.044,25,0.03,-0.18,-39,.,.
SMILES,D1 allo mod,mHtt clearance,M1 agonist,M1 antagonist,AP ELISA ortho,M1 agonist conf,M4 ag counter
Cc1cc2cc3c(cc2nc1SCC(=O)Nc1ccccc1)CCC3,.,36,.,.,.,.,.
COC(=O)/C=c1\sc2n(c1=O)C(C)=CC(C)(C)N=2,.,25,5.6*,0.39,-13,-12,-44
CC1(C)Cc2c(C#N)c(N)n(-c3ccccc3)c(=O)c2CO1,3.2,.,0.16,-0.55,0,.,.
COc1cccc(OC)c1C(=O)Nc1cc(Cl)ccc1N1CCOCC1,-0.017,11,0.079,0.047,9,.,.
CCC(C)c1ccc(O)c(NC(=O)c2ncn[nH]2)c1 (centres undefined),0.18,-25,12*,0.78,11,-24*,-37
CSC1=NCCN1C(=O)COc1ccccc1,1,.,-0.053,-0.3,12,.,.
COc1ccc2c(c1)[nH]c1c(=O)n(CCN3CCCC3)cnc12,-0.86,.,2.2*,0.14,2,?,-44
CCOC(=O)C(Oc1ccc(=O)n(-c2ccccc2)n1)C(C)=O (centres undefined),-0.32,-37,-0.014,0.043,19,.,.
CCCCCn1c(=N)n(CC(O)COc2ccccc2OC)c2ccccc21 (centres undefined),-5.8*,-33,3.1*,0.25,14,2.9,11
O=C(CSc1nnc(C2COc3ccccc3O2)o1)N1CCOCC1 (centres undefined),-0.77,.,.,.,20,.,.
COc1ccccc1C(=O)Nc1cc(-c2nn3c(C)nnc3s2)ccc1C,1.6,-14,0.72,0.081,18,.,.
O=C(OCC(=O)N1CCN(C(=O)c2ccco2)CC1)c1cc(-c2ccc(F)cc2)nc2ccccc12,.,-1,11*,-1.2,-5,82*,20
CCCCCCc1cc2cc(-c3nnc(-c4ccccc4O)o3)c(=O)oc2cc1O,.,.,317*,3.3*,.,781*,843*
CCOC(=O)c1c(C)c(C(=O)Nc2ccc3c(c2)OCO3)c(C)n1C,.,-2,0.012,0.64,17,.,.
Clc1nc(NCc2cccnc2)nc(N2CCOCC2)n1,.,-20,.,.,.,.,.
CCCCNC(=O)OCCNC(=O)NC,0.26,.,-0.51,-0.19,12,.,.
COc1ccc(CNC(=O)c2cc(-c3cccs3)on2)cc1,-0.02,-16,-0.12,-0.0029,15,.,.
Cc1nc(-c2ccccc2O)n(-c2ccccc2)n1,.,23,.,.,.,.,.
CN(C)C=Nc1c(Br)cc(Br)c2nonc12,0.69,91*,61*,-1.9,9,278*,617*
